# Results: ChEMBL document CHEMBL1126653, “Structure-function studies of amphiphilic antibacterial peptides” (1993)
# Peptide text beside a SMILES is read from it.
# What was measured:
# Format in all cases: functional
# Escherichia coli = test: Compound tested for in vitro susceptibility against ATCC strain 25922 of Escherichia coli; settings: ATCC25922
# In short: (§1)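 Microbroth dilution in Tryptic Soy Broth; inoculum 5×10^5 CFU/mL; plates incubated at 37 °C for 18-20 h; value reported as minimal inhibitory concentration (µg/mL).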
# Pseudomonas aeruginosa = test: Compound tested for in vitro susceptibility against ATCC strain 27853 of Pseudomonas aeruginosa; settings: ATCC 27853; in short: as §1
# Staphylococcus aureus = test: Compound tested for in vitro susceptibility against ATCC strain 29213 of Staphylococcus aureus; in short: as §1
MIC (Escherichia coli) [µg/mL],MIC (Pseudomonas aeruginosa) [µg/mL],MIC (Staphylococcus aureus) [µg/mL],Compound
50,50,12.5,NCCCC[C@H](NC(=O)[C@H](CCCCN)NC(=O)[C@H](Cc1c[nH]c2ccccc12)NC(=O)[C@H](Cc1c[nH]c2ccccc12)NC(=O)[C@H](CCCCN)NC(=O)[C@H](Cc1c[nH]c2ccccc12)NC(=O)[C@H](Cc1c[nH]c2ccccc12)NC(=O)[C@H](CCCCN)NC(=O)[C@@H](N)CCCCN)C(=O)N[C@@H](Cc1c[nH]c2ccccc12)C(=O)O (H-KKWWKWWKKW-OH)
25,50,200,CC(C)C[C@H](NC(=O)[C@H](C)NC(=O)[C@H](CCCCN)NC(=O)[C@H](C)NC(=O)[C@H](CC(C)C)NC(=O)[C@H](CCCCN)NC(=O)[C@H](C)NC(=O)[C@H](CC(C)C)NC(=O)[C@H](CCCCN)NC(=O)[C@H](CCCCN)NC(=O)[C@H](C)NC(=O)[C@H](CC(C)C)NC(=O)[C@H](CCCCN)NC(=O)[C@H](CCCCN)NC(=O)[C@H](C)NC(=O)[C@H](CC(C)C)NC(=O)[C@@H](N)CCCCN)C(=O)O (H-KLAKKLAKKLAKLAKAL-OH)
